# Laboratory results: PMC8426090 (ACS chemical neuroscience, 2021)
# Entries after “also recorded” stand apart in the source; their conditions may differ. Where a name gives a salt, the structure may show the parent alone.
# Assays:
# [1] = molecular target: dopamine D2 receptor (Rattus norvegicus, UniProt P61169); experiment: in vitro autoradiography on rat brain sections; assay type: binding; conditions: transaxial and coronal/transversal sections; excess competitor
# [2] = test system: D2^high; conditions: cited from earlier work
# [3] = test system: dopamine D2 receptor; conditions: co-incubation with guanylylimidodiphosphate; cited from earlier work
# [4] = human liver microsome stability assay; assay type: in vitro ADME; conditions: 1 h (60 min), 37 °C, NADPH 1 mM, pooled human liver microsomes
# Procedure, shortened: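 Test compound (from a 100× stock) preincubated 5 min at 37 °C with pooled human liver microsomes in 100 mM phosphate buffer pH 7.4. NADPH (1 mM final) started the reaction, run 30 or 60 min at 37 °C and quenched with cold acetonitrile. Supernatant analysed by C18 HPLC (UV 265 nm), with remaining parent expressed relative to the 0 min sample. Dextromethorphan was the positive control; negative controls were heat-inactivated microsomes and no NADPH. Triplicate.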
# [5] = test system: other receptors of the D2 receptor family; other receptors found in the brain; conditions: cited from earlier work
# [6] = biodistribution of [3H]MCL-536 in the rat brain; assay type: in vivo, Sprague–Dawley rats; conditions: for uptake in striatum, % injected dose per gram wet tissue: 15 min after tail vein injection
# [7] = biodistribution of [3H]MCL-536 in peripheral organs; assay type: in vivo, Sprague–Dawley rats
# dopamine D2 receptor (Rattus norvegicus, UniProt P61169), sequence (P61169 whole entry): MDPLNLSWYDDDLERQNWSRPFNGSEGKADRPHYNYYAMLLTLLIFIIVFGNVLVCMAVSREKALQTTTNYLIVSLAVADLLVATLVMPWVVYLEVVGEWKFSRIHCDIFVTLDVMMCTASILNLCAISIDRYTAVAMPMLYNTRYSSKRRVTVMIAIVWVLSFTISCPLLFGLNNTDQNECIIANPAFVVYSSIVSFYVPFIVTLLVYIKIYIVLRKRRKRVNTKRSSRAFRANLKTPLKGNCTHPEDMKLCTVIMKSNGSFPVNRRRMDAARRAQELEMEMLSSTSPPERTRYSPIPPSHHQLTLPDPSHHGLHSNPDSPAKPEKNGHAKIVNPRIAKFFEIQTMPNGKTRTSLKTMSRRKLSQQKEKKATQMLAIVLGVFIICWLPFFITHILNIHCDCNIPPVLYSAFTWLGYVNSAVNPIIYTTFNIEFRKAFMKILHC
smiles,measurement,setting,value
CCN1CCC[C@H]1CNC(=O)c1c(O)c(Cl)cc(Cl)c1OC [raclopride],effect on binding of [3H]MCL-536 on brain sections (summary statements),[1],completely abolished
"C[C@H](N)Cc1ccccc1 [Amphetamine, d-amphetamine sulfate]","increase in D2high, measured in the striatum in vivo",[2]; in vivo,~2.36 fold
same,elevation of D2high in vitro in the same tissue,"[2]; striatum, in vitro",2.44 fold
"Nc1nc2c(ncn2[C@@H]2O[C@H](COP(=O)(O)OP(=O)(O)NP(=O)(O)O)[C@@H](O)[C@H]2O)c(=O)[nH]1 [Gpp(NH)p, guanylylimidodiphosphate]",effect on binding of [3H]MCL-536 on brain sections (summary statements),[1],abolished binding
same,binding of [3H]MCL-536 to D2high on co-incubation,[3],abolished binding to D2^high
CCN1CCCC1CNC(=O)c1cc(S(N)(=O)=O)ccc1OC (stereo not shown) [sulpiride],effect on binding of [3H]MCL-536 on brain sections (summary statements),[1],completely abolished
[3H]C(C)C([3H])N1CCc2cc(OCCCF)cc3c2[C@H]1Cc1cccc(O)c1-3 (stereo partly shown) [MCL-536],compound remaining intact after incubation with human liver microsomes,[4],about 75%
same,affinity for other receptors found in the brain / other receptors tested,[5],little to no affinity
same,affinity for other receptors of the D2 receptor family,[5],but not for the other receptors of the D2 subfamily; also recorded: but not to other receptors of the D2 receptor family
"CCCN1CCc2cccc3c2[C@H]1Cc1ccc(O)c(O)c1-3 [NPA, (R)-(−)-N-n-propylnorapomorphine]",effect on binding of [3H]MCL-536 on brain sections (summary statements),[1],abolished
[3H]C(C)C([3H])N1CCc2cc(OCCCF)cc3c2[C@H]1Cc1cccc(O)c1-3 (stereo partly shown) [[^3H]MCL-536],brain uptake values 4 h after injection,[6]; 4 h after injection,almost baseline
same,"uptake in striatum, % injected dose per gram wet tissue",[6]; female rats,0.42 %ID/g
same,course of %ID/g in the striatum,"[6]; females, 60 min postinjection",stable
same,baseline binding in cerebellum,[6]; male and female rats,≤ 0.1 %ID/g
same,"uptake in striatum, % injected dose per gram wet tissue",[6]; male rats,0.28 %ID/g
same,decline of %ID/g in the striatum,"[6]; males, 60 min postinjection",about 25%
same,time of maximum %ID/g in peripheral tissues,[7]; all peripheral tissues,15 min
same,reduction of levels in fatty tissue,[7]; at 60 min,about 2/3
same,decline of %ID/g in the kidneys,"[7]; by 60 min, both sexes",about 60%
